Results published in PubChem BioAssay AID488769 (The Scripps Research Institute Molecular Screening Center, 2010).

Target: Nuclear receptor subfamily 5 group A member 2 (Homo sapiens) (UniProt O00482)
Experiment: suppression of cytokine-induced LRH-1 target mRNA, cell-based, quantitative PCR, fluorescence (AID 488769)
Settings: Huh7 cytokine-induced target gene mRNA, TaqMan qPCR, 18 h, at 10 µM, hits give high values;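 active means compounds cutting cytokine-driven expression of at least one of three liver inflammation genes by over 25%; inactive means the rest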
Outline: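 replication = triplicate | test system = Huh7 cells with endogenous LRH-1 expression | signal = TaqMan qPCR of haptoglobin, SAA1 and SAA4 mRNA | reagent = IL-1β and IL-6, 3 nM | incubation = 18 h compound exposure, then 3 h cytokine stimulation | dosing = single dose, 10 µM | measure = mean percent inhibition of target gene expression, total-RNA normalized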

Measured: inhibition

Nuclear receptor subfamily 5 group A member 2 (Homo sapiens), sequence (O00482 whole entry, looked up): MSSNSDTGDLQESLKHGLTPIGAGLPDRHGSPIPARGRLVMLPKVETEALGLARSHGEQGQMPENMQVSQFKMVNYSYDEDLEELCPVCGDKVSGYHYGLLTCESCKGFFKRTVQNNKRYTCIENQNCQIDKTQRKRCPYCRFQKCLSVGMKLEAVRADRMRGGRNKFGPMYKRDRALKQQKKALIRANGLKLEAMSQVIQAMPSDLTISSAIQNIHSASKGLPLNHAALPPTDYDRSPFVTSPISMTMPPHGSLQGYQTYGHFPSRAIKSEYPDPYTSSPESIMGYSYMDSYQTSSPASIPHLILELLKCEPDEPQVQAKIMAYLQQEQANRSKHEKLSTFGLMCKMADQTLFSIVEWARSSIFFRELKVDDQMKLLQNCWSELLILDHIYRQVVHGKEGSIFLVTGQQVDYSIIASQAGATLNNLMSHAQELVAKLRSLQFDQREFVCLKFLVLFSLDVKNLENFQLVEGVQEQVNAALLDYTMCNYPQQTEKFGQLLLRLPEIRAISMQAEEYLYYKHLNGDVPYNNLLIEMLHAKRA

O=c1cc(N2CCN(c3cccc(C(F)(F)F)c3)CC2)[nH]c(=O)n1C1CCCCC1
active: Haptoglobin 86% | SAA1 93% | SAA4 55%

O=c1cc(N2CCN(c3cccc(Cl)c3)CC2)[nH]c(=O)n1C1CCCCC1
active: Haptoglobin 88% | SAA1 91% | SAA4 55%
